MIC data for two molecules are collected here from ChEMBL document CHEMBL1649569, “oqxAB encoding a multidrug efflux pump in human clinical isolates of Enterobacteriaceae” (2009).

The test system of assay [1] is Klebsiella pneumoniae. Kind of assay: Antibacterial activity against Klebsiella pneumoniae isolate 4-13 harboring aac(6')Ib-cr gene by Etest method.
In assay [2] the test system is Klebsiella pneumoniae. The assay can be described thus: Antibacterial activity against Klebsiella pneumoniae isolate 2-54 by Etest method.
Assay [3] concerns Escherichia coli. The assay can be described thus: Antibacterial activity against Escherichia coli isolate 4-69 by Etest method.
The test system of assay [4] is Klebsiella pneumoniae. The assay can be described thus: Antibacterial activity against Klebsiella pneumoniae isolate 5-80 by Etest method.
For assay [5], the system named is Escherichia coli. The assay can be described thus: Antibacterial activity against Escherichia coli isolate 5-59 harboring qepA gene by Etest method.
Assay [6] concerns Klebsiella pneumoniae. Kind of assay: Antibacterial activity against Klebsiella pneumoniae isolate 3-45 by Etest method.
Assay [7] relates to Klebsiella pneumoniae. Kind of assay: Antibacterial activity against Klebsiella pneumoniae isolate 4-38 harboring aac(6')Ib-cr gene by Etest method.
Assay [8] has as its system Escherichia coli. The assay can be described thus: Antibacterial activity against Escherichia coli isolate 1-12 by Etest method.
The test system of assay [9] is Escherichia coli. Kind of assay: Antibacterial activity against Escherichia coli isolate 5-56 by Etest method.
The subject of assay [10] is Klebsiella pneumoniae. The assay can be described thus: Antibacterial activity against Klebsiella pneumoniae isolate 5-22 by Etest method.
Assay [11] deals with Escherichia coli. The assay can be described thus: Antibacterial activity against Escherichia coli isolate 4-78 by Etest method.
In assay [12] the test system is Klebsiella pneumoniae. Kind of assay: Antibacterial activity against Klebsiella pneumoniae isolate 6-49 by Etest method.
For assay [13], the system named is Klebsiella pneumoniae. The assay can be described thus: Antibacterial activity against Klebsiella pneumoniae isolate 4-39 by Etest method.
Assay [14] has as its system Escherichia coli. Kind of assay: Antibacterial activity against Escherichia coli isolate 5-65 by broth dilution method. The format is functional. Summed up: (§1)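 MIC by broth dilution in LB broth against human clinical Enterobacteriaceae isolates, with strains characterised by PCR for oqxA/oqxB and other plasmid-mediated quinolone resistance genes.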
Assay [15] deals with Klebsiella pneumoniae. The assay can be described thus: Antibacterial activity against Klebsiella pneumoniae isolate 4-13 harboring aac(6')Ib-cr gene by broth dilution method. It counts as functional. Summed up: as §1
Assay [16] deals with Enterobacter cloacae. The assay can be described thus: Antibacterial activity against Enterobacter cloacae isolate 1-26 by broth dilution method. It counts as functional. Summed up:
(§2)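 Clinical isolates tested by broth dilution in LB broth, with the MIC read as the end-point.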

The subject of assay [17] is Enterobacter cloacae. The assay can be described thus: Antibacterial activity against Enterobacter cloacae isolate 1-3 by broth dilution method. The format is functional. Summed up:
as §2

For assay [18], the system named is Enterobacter cloacae. The assay can be described thus: Antibacterial activity against Enterobacter cloacae isolate 1-40 by broth dilution method. It counts as functional. The essentials:
as §2

In assay [19] the test system is Escherichia coli. The assay can be described thus: Antibacterial activity against Escherichia coli ATCC 25922 by broth dilution method. It counts as functional.
For assay [20], the system named is Klebsiella pneumoniae. The assay can be described thus: Antibacterial activity against Klebsiella pneumoniae isolate 4-39 by broth dilution method. It counts as functional. The essentials: as §2
In assay [21] the test system is Escherichia coli. The assay can be described thus: Antibacterial activity against Escherichia coli isolate 4-67 by broth dilution method. It counts as functional. The essentials: as §1
The test system of assay [22] is Enterobacter cloacae. The assay can be described thus: Antibacterial activity against Enterobacter cloacae isolate 4-11 by broth dilution method. It counts as functional. Summed up:
as §2

Assay [23] deals with Klebsiella pneumoniae. Kind of assay: Antibacterial activity against Klebsiella pneumoniae isolate 5-80 by broth dilution method. The format is functional. Summed up: as §2
Assay [24] concerns Enterobacter cloacae. Kind of assay: Antibacterial activity against Enterobacter cloacae isolate 1-39 by broth dilution method. It counts as functional. The essentials: as §2
Assay [25] relates to Escherichia coli. The assay can be described thus: Antibacterial activity against azide-resistant Escherichia coli J53 by broth dilution method.
For assay [26], the system named is Klebsiella pneumoniae. The assay can be described thus: Antibacterial activity against Klebsiella pneumoniae isolate 3-45 by broth dilution method. The format is functional. Summed up:
as §2

For assay [27], the system named is Klebsiella pneumoniae. Kind of assay: Antibacterial activity against Klebsiella pneumoniae isolate 1-68 by broth dilution method. It counts as functional. Summed up:
as §2

Assay [28] concerns Escherichia coli. Kind of assay: Antibacterial activity against Escherichia coli isolate 4-69 by broth dilution method. It counts as functional. The essentials: as §1
Assay [29] deals with Klebsiella pneumoniae. Kind of assay: Antibacterial activity against Klebsiella pneumoniae isolate 5-22 by broth dilution method. The format is functional. Summed up:
as §2

For assay [30], the system named is Escherichia coli. Kind of assay: Antibacterial activity against Escherichia coli isolate 5-59 harboring qepA gene by broth dilution method. It counts as functional. The essentials:
as §1

The subject of assay [31] is Escherichia coli. The assay can be described thus: Antibacterial activity against Escherichia coli isolate 4-78 by broth dilution method. It counts as functional. Summed up:
as §1

Assay [32] has as its system Klebsiella pneumoniae. Kind of assay: Antibacterial activity against Klebsiella pneumoniae isolate 4-38 harboring aac(6')Ib-cr gene by broth dilution method. It counts as functional. Summed up: as §1
The test system of assay [33] is Klebsiella pneumoniae. Kind of assay: Antibacterial activity against Klebsiella pneumoniae isolate 2-54 by broth dilution method. It counts as functional. The essentials:
as §2

The test system of assay [34] is Klebsiella pneumoniae. The assay can be described thus: Antibacterial activity against Klebsiella pneumoniae isolate 6-49 by broth dilution method. The format is functional. Summed up:
as §2

The subject of assay [35] is Klebsiella pneumoniae. Kind of assay: Antibacterial activity against Klebsiella pneumoniae isolate 3-51 by broth dilution method. It counts as functional. The essentials: as §2
Assay [36] concerns Enterobacter cloacae. Kind of assay: Antibacterial activity against Enterobacter cloacae isolate 6-4 by broth dilution method. The format is functional. The essentials:
as §2

The test system of assay [37] is Escherichia coli. The assay can be described thus: Antibacterial activity against Escherichia coli isolate 5-56 by broth dilution method. It counts as functional. The essentials: as §1
Assay [38] has as its system Escherichia coli. The assay can be described thus: Antibacterial activity against Escherichia coli isolate 1-12 by broth dilution method. It counts as functional. The essentials: as §2

Converted amounts (≈) assume the structure as drawn.

On to `O=C(O)c1cn(C2CC2)c2cc(N3CCNCC3)c(F)cc2c1=O` [CIPROFLOXACIN], for which the MIC with Klebsiella pneumoniae [1] was greater than 32 mg/L; in the assay on Klebsiella pneumoniae [2], 0.023 mg/L (≈ 0.0694 µM); against Escherichia coli [3] it was greater than 32 mg/L; in the assay on Klebsiella pneumoniae [4], 3 mg/L (≈ 9.05 µM); against Escherichia coli [5], greater than 32 mg/L; against Klebsiella pneumoniae [6] it was 0.023 mg/L (≈ 0.0694 µM). The MIC is greater than 32 mg/L with Klebsiella pneumoniae [7]; greater than 32 mg/L against Escherichia coli [8]; greater than 32 mg/L with Escherichia coli [9]; 0.064 mg/L (≈ 0.193 µM) against Klebsiella pneumoniae [10]; greater than 32 mg/L against Escherichia coli [11]; greater than 32 mg/L in the assay with Klebsiella pneumoniae [12]. In the assay on Klebsiella pneumoniae [13], this molecule displayed an MIC of 0.064 mg/L (≈ 0.193 µM).

For the molecule `Cc1c(C(=O)NCCO)[n+]([O-])c2ccccc2[n+]1[O-]` [OLAQUINDOX], the MIC was 16 mg/L (≈ 60.8 µM) against Escherichia coli [14]; greater than 256 mg/L with Klebsiella pneumoniae [15]; 128 mg/L (≈ 486 µM) against Enterobacter cloacae [16]; 64 mg/L (≈ 243 µM) in the assay with Enterobacter cloacae [17]; 128 mg/L (≈ 486 µM) against Enterobacter cloacae [18]; 8 mg/L (≈ 30.4 µM) with Escherichia coli [19]. The MIC in the assay with Klebsiella pneumoniae [20] was 16 mg/L (≈ 60.8 µM); in the assay on Escherichia coli [21], 16 mg/L (≈ 60.8 µM); against Enterobacter cloacae [22], 32 mg/L (≈ 122 µM); against Klebsiella pneumoniae [23], greater than 256 mg/L; against Enterobacter cloacae [24] it was 128 mg/L (≈ 486 µM); against Escherichia coli [25], 8 mg/L (≈ 30.4 µM). Moreover, the MIC in the assay on Klebsiella pneumoniae [26] was found to be 16 mg/L (≈ 60.8 µM); with Klebsiella pneumoniae [27], 8 mg/L (≈ 30.4 µM); in the assay with Escherichia coli [28] it was 16 mg/L (≈ 60.8 µM); against Klebsiella pneumoniae [29], 8 mg/L (≈ 30.4 µM); in the assay on Escherichia coli [30], 16 mg/L (≈ 60.8 µM); against Escherichia coli [31], 16 mg/L (≈ 60.8 µM). For the same molecule, the MIC against Klebsiella pneumoniae [32] was greater than 256 mg/L; against Klebsiella pneumoniae [33], 8 mg/L (≈ 30.4 µM); against Klebsiella pneumoniae [34], greater than 256 mg/L; in the assay on Klebsiella pneumoniae [35], 16 mg/L (≈ 60.8 µM); in the assay on Enterobacter cloacae [36], 16 mg/L (≈ 60.8 µM); against Escherichia coli [37], 16 mg/L (≈ 60.8 µM). For the same molecule, the MIC against Escherichia coli [38] is 256 mg/L (≈ 972 µM).
